Data: ChEMBL document CHEMBL4354797, “Novel Pyrazolo[4,3- d]pyrimidine as Potent and Orally Active Inducible Nitric Oxide Synthase (iNOS) Dimerization Inhibitor with Efficacy in Rheumatoid Arthritis Mouse Model” (J Med Chem, 2019)
Active and inactive are the calls of the source. No cut-off for these calls is given here.

test system: RAW264.7; test: Antiinflammatory activity in mouse RAW264.7 cells assessed as inhibition of LPS-induced NO production at 10 uM preincubated for 1 hr followed by LPS addition and measured after 24 hrs by Griess reagent-based assay relative to control; type: functional
Method in brief: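 RAW 264.7 cells pretreated with compound for 1 h, then LPS 1 µg/mL for 24 h. Single-point inhibition at 10 µM. IC50 by regression of inhibition over several concentrations. At least three independent experiments.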

Row | SMILES | inhibition at 10 µM [%] | inhibition
1 | CCCc1nn(C)c2c(Nc3cccc(C)c3)nc(/C=C/c3ccco3)nc12 | 8.9 | 
2 | CCCc1nn(C)c2c(NCCc3ccccc3)nc(/C=C/c3cc(OC)c(OC)c(OC)c3)nc12 | 86.1 | 
3 | CCCc1nn(C)c2c(Nc3ccc(C(=O)NC(C)(C)C)cc3)nc(/C=C/c3cc(OC)c(OC)c(OC)c3)nc12 | 10.6 | 
4 | CCCc1nn(C)c2c(N3CCCCC3)nc(/C=C/c3ccccc3)nc12 | 7.7 | 
5 | CCCc1nn(C)c2c(Nc3cccc(Br)c3)nc(/C=C/c3cc(OC)c(OC)c(OC)c3)nc12 | 31 | 
6 | CCCc1nn(C)c2c(NCc3ccc(Cl)cc3)nc(/C=C/c3cc(OC)c(OC)c(OC)c3)nc12 | 67.2 | 
7 | CCCc1nn(C)c2c(Nc3ccccc3Br)nc(/C=C/c3cc(OC)c(OC)c(OC)c3)nc12 | 38.5 | 
8 | CCCc1nn(C)c2c(Nc3cccc(C)c3)nc(/C=C/c3cc(OC)c(OC)c(OC)c3)nc12 | 25.8 | 
9 | CCCc1nn(C)c2c(Nc3ccc(Cl)cc3)nc(/C=C/c3cc(OC)c(OC)c(OC)c3)nc12 | 25.3 | 
10 | CCCc1nn(C)c2c(NCCc3ccccc3F)nc(/C=C/c3ccco3)nc12 | 73 | 
11 | CCCc1nn(C)c2c(NCc3ccc(Br)cc3)nc(/C=C/c3ccco3)nc12 | 40.6 | 
12 | CCCc1nn(C)c2c(N3CCCCC3)nc(/C=C/c3cc(OC)c(OC)c(OC)c3)nc12 | 16.3 | 
13 | CCCc1nn(C)c2c(Nc3ccc(C(=O)OC)cc3)nc(-c3cc(OC)c(OC)c(OC)c3)nc12 | 17.3 | 
14 | CCCc1nn(C)c2c(Nc3cccc(C(F)(F)F)c3)nc(/C=C/c3cc(OC)c(OC)c(OC)c3)nc12 | 38.2 | 
15 | CCCc1nn(C)c2c(Nc3ccc(OC(F)(F)F)cc3)nc(/C=C/c3cc(OC)c(OC)c(OC)c3)nc12 | 16.4 | 
16 | CCCc1nn(C)c2c(N3CCOCC3)nc(/C=C/c3cc(OC)c(OC)c(OC)c3)nc12 | 81 | 
17 | CCCc1nn(C)c2c(Nc3ccc(C(F)(F)F)cc3)nc(/C=C/c3cc(OC)c(OC)c(OC)c3)nc12 | 37.8 | 
18 | CCCc1nn(C)c2c(NCCc3ccccc3F)nc(/C=C/c3ccccc3)nc12 | 43.9 | 
19 | CCCc1nn(C)c2c(N(C)C)nc(/C=C/c3ccco3)nc12 | 30.6 | 
20 | CCCc1nn(C)c2c(N3CCCC3)nc(/C=C/c3cc(OC)c(OC)c(OC)c3)nc12 | 15.5 | 
21 | CCCc1nn(C)c2c(N3CCCC3)nc(/C=C/c3ccccc3)nc12 | 6.3 | 
22 | CCCc1nn(C)c2c(Nc3ccc(Br)cc3)nc(/C=C/c3cc(OC)c(OC)c(OC)c3)nc12 | 33 | 
23 | CCCc1nn(C)c2c(Nc3cccc(C)c3)nc(/C=C/c3ccccc3)nc12 | 15.3 | 
24 | CCCc1nn(C)c2c(Nc3ccc(C(=O)O)cc3)nc(/C=C/c3cc(OC)c(OC)c(OC)c3)nc12 | 15.3 | 
25 | CCCc1nn(C)c2c(NCc3cccc(OC)c3)nc(/C=C/c3ccco3)nc12 | 35.6 | 
26 | CCCc1nn(C)c2c(NCCc3ccc(Cl)cc3)nc(-c3cc(OC)c(OC)c(OC)c3)nc12 | 22.2 | 
27 | CCCc1nn(C)c2c(NCc3cccc(OC)c3)nc(/C=C/c3cc(OC)c(OC)c(OC)c3)nc12 | 70.9 | 

Row | SMILES | inhibition at 10 µM [%] | inhibition
28 | CCCc1nn(C)c2c(NCc3ccc(OC)cc3)nc(/C=C/c3ccco3)nc12 | 43.8 | 
29 | CCCc1nn(C)c2c(Nc3ccccc3)nc(-c3cc(OC)c(OC)c(OC)c3)nc12 | 22.2 | 
30 | CCCc1nn(C)c2c(NCCc3ccc(O)cc3)nc(/C=C/c3cc(OC)c(OC)c(OC)c3)nc12 | 15 | 
31 | CCCc1nn(C)c2c(NCc3ccc(OC)cc3)nc(/C=C/c3cc(OC)c(OC)c(OC)c3)nc12 | 73.1 | 
32 | CCCc1nn(C)c2c(N3CCN(CC)CC3)nc(/C=C/c3cc(OC)c(OC)c(OC)c3)nc12 | 28.3 | 
33 | CCCc1nn(C)c2c(Nc3cccc(C(F)(F)F)c3)nc(-c3cc(OC)c(OC)c(OC)c3)nc12 |  | inactive
34 | CCCc1nn(C)c2c(Nc3ccc(C(=O)N4CCN(CC)CC4)cc3)nc(/C=C/c3cc(OC)c(OC)c(OC)c3)nc12 | 15.4 | 
35 | CCCc1nn(C)c2c(NCCc3ccc(OC)cc3)nc(/C=C/c3ccccc3)nc12 | 48 | 
36 | CCCc1nn(C)c2c(Nc3ccc(F)c(C(F)(F)F)c3)nc(/C=C/c3cc(OC)c(OC)c(OC)c3)nc12 | 82.6 | 
37 | CCCc1nn(C)c2c(NC(C)CC)nc(/C=C/c3cc(OC)c(OC)c(OC)c3)nc12 (centres undefined) | 75 | 
38 | CCCc1nn(C)c2c(NC(C)C)nc(/C=C/c3ccco3)nc12 | 37.7 | 
39 | CCCc1nn(C)c2c(NCc3ccco3)nc(/C=C/c3cc(OC)c(OC)c(OC)c3)nc12 | 62.1 | 
40 | CCCc1nn(C)c2c(Nc3ccccc3)nc(/C=C/c3cc(OC)c(OC)c(OC)c3)nc12 | 48.1 | 
41 | CCCc1nn(C)c2c(Nc3cccc(C(F)(F)F)c3)nc(/C=C/c3ccco3)nc12 | 8.9 | 
42 | CCCc1nn(C)c2c(N3CCOCC3)nc(-c3cc(OC)c(OC)c(OC)c3)nc12 | 5.2 | 
43 | CCCCNC(=O)c1ccc(Nc2nc(-c3cc(OC)c(OC)c(OC)c3)nc3c(CCC)nn(C)c23)cc1 |  | inactive
44 | CCCc1nn(C)c2c(NCc3ccccc3Cl)nc(/C=C/c3ccco3)nc12 | 54.8 | 
45 | CCCc1nn(C)c2c(Nc3ccc(C(=O)OC)cc3)nc(/C=C/c3cc(OC)c(OC)c(OC)c3)nc12 | 10.3 | 
46 | CCCc1nn(C)c2c(NCc3ccccc3OC)nc(/C=C/c3ccco3)nc12 | 38.4 | 
47 | CCCc1nn(C)c2c(NC)nc(-c3cc(OC)c(OC)c(OC)c3)nc12 | 21.6 | 
48 | CCCc1nn(C)c2c(Nc3ccc(C(=O)N4CCN(CC)CC4)cc3)nc(-c3cc(OC)c(OC)c(OC)c3)nc12 | 27.6 | 
49 | CCCc1nn(C)c2c(N(C)C)nc(-c3cc(OC)c(OC)c(OC)c3)nc12 | 21.2 | 
50 | CCCc1nn(C)c2c(NCCc3ccc(OC)cc3)nc(-c3cc(OC)c(OC)c(OC)c3)nc12 | 10.2 | 
51 | CCCc1nn(C)c2c(N3CCCCC3)nc(-c3cc(OC)c(OC)c(OC)c3)nc12 | 7.6 | 
52 | CCCc1nn(C)c2c(NCCc3ccccc3)nc(/C=C/c3ccccc3)nc12 | 48.6 | 
53 | CCCc1nn(C)c2c(NCc3ccco3)nc(/C=C/c3ccco3)nc12 | 52.3 | 
54 | CCCc1nn(C)c2c(N3CCN(CC)CC3)nc(/C=C/c3ccccc3)nc12 | 10.2 | 

Row | SMILES | inhibition at 10 µM [%] | inhibition
55 | CCCc1nn(C)c2c(NCCc3ccccc3)nc(/C=C/c3ccco3)nc12 | 36.4 | 
56 | CCCc1nn(C)c2c(N(C)C)nc(/C=C/c3cc(OC)c(OC)c(OC)c3)nc12 | 82.1 | 
57 | CCCc1nn(C)c2c(Nc3cccc(C)c3)nc(-c3cc(OC)c(OC)c(OC)c3)nc12 |  | inactive
58 | CCCc1nn(C)c2c(NCCCN3CCOCC3)nc(/C=C/c3ccccc3)nc12 | 42.4 | 
59 | CCCc1nn(C)c2c(NCCc3ccccc3F)nc(/C=C/c3cc(OC)c(OC)c(OC)c3)nc12 | 85 | 
60 | CCCc1nn(C)c2c(NCc3ccc(Cl)cc3)nc(/C=C/c3ccccc3)nc12 | 24.2 | 
61 | CCCCNC(=O)c1ccc(Nc2nc(/C=C/c3cc(OC)c(OC)c(OC)c3)nc3c(CCC)nn(C)c23)cc1 | 35.9 | 
62 | CCCc1nn(C)c2c(NCc3ccc(Br)cc3)nc(/C=C/c3cc(OC)c(OC)c(OC)c3)nc12 | 53.9 | 
63 | CCCc1nn(C)c2c(Nc3cccc(C(F)(F)F)c3)nc(/C=C/c3ccccc3)nc12 | 14.6 | 
64 | CCCc1nn(C)c2c(NCc3ccc(F)cc3)nc(/C=C/c3cc(OC)c(OC)c(OC)c3)nc12 | 69.7 | 
65 | CCCc1nn(C)c2c(NCc3ccccc3Cl)nc(/C=C/c3cc(OC)c(OC)c(OC)c3)nc12 | 90 | 
66 | CCCc1nn(C)c2c(NCCc3ccccc3Cl)nc(/C=C/c3ccccc3)nc12 | 14.3 | 
67 | CCCc1nn(C)c2c(NCCc3ccccc3Cl)nc(/C=C/c3cc(OC)c(OC)c(OC)c3)nc12 | 46.9 | 
68 | CCCc1nn(C)c2c(Nc3ccc(OC)cc3)nc(/C=C/c3cc(OC)c(OC)c(OC)c3)nc12 | 63.2 | 
69 | CCCc1nn(C)c2c(NCc3ccc(C(F)(F)F)cc3)nc(/C=C/c3cc(OC)c(OC)c(OC)c3)nc12 | 54.6 | 
70 | CCCc1nn(C)c2c(NCCc3ccccc3Cl)nc(/C=C/c3ccco3)nc12 | 70.8 | 
71 | CCCc1nn(C)c2c(NCc3ccc(C(F)(F)F)cc3)nc(/C=C/c3ccco3)nc12 | 50.2 | 
72 | CCCc1nn(C)c2c(N(C)C)nc(/C=C/c3ccccc3)nc12 | 27.1 | 
73 | CCCc1nn(C)c2c(NCc3ccc(F)cc3)nc(/C=C/c3ccco3)nc12 | 50.7 | 
74 | CCCc1nn(C)c2c(Nc3ccc(C(=O)OC)cc3)nc(/C=C/c3ccccc3)nc12 | 42.4 | 
75 | CCCc1nn(C)c2c(NCCc3ccc(Cl)cc3)nc(/C=C/c3ccccc3)nc12 | 10.7 | 
76 | CCCc1nn(C)c2c(NCCc3ccccc3)nc(-c3cc(OC)c(OC)c(OC)c3)nc12 | 20.2 | 
77 | CCCc1nn(C)c2c(NCCc3cccc(Cl)c3)nc(/C=C/c3cc(OC)c(OC)c(OC)c3)nc12 | 80 | 
78 | CCCc1nn(C)c2c(Nc3ccccc3C)nc(/C=C/c3cc(OC)c(OC)c(OC)c3)nc12 | 54.4 | 
79 | CCCc1nn(C)c2c(N3CCOCC3)nc(/C=C/c3ccccc3)nc12 | 10.2 | 
